Here are results for ten compounds from ChEMBL document CHEMBL1144171, “Novel hypoglycemic dihydropyridones serendipitously discovered from O- versus C-alkylation in the synthesis of VMAT2 antagonists” (Bioorg Med Chem Lett, 2008).

The source made the active and inactive calls. The calls are words filed in the database; no cut-off is given here.

The test system of series [1] is Rattus norvegicus. The series can be described thus: Hypoglycemic activity in fasted Lewis rat at 2 mg/kg, iv administered 30 mins prior to glucose stimulation measured after 120 mins by glucose tolerance test. It counts as functional, organism-based. More on the design: dose 2 mg/kg. In outline:
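Lewis rats fasted 6 h received drug iv at −30 min (2mg/kg), then glucose 2g/kg ip at 0 min; blood glucose followed 120 min. AUC IPGTT by trapezoidal rule, SEM (n=5); drug versus vehicle compared by Student's t test.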

The test system of series [2] is Rattus norvegicus. The series can be described thus: Toxicity in Lewis rat assessed as tonic seizure at 2 mg/kg. It counts as organism-based. Also on record: dose 2 mg/kg. The conditions noted are these: in vivo.
The target of series [3] is Dipeptidyl peptidase 4 (Homo sapiens) (UniProt P27487). The series can be described thus: Inhibition of DPP4 upto 10 uM.
Dipeptidyl peptidase 4 (Homo sapiens), sequence (P27487 whole entry, looked up): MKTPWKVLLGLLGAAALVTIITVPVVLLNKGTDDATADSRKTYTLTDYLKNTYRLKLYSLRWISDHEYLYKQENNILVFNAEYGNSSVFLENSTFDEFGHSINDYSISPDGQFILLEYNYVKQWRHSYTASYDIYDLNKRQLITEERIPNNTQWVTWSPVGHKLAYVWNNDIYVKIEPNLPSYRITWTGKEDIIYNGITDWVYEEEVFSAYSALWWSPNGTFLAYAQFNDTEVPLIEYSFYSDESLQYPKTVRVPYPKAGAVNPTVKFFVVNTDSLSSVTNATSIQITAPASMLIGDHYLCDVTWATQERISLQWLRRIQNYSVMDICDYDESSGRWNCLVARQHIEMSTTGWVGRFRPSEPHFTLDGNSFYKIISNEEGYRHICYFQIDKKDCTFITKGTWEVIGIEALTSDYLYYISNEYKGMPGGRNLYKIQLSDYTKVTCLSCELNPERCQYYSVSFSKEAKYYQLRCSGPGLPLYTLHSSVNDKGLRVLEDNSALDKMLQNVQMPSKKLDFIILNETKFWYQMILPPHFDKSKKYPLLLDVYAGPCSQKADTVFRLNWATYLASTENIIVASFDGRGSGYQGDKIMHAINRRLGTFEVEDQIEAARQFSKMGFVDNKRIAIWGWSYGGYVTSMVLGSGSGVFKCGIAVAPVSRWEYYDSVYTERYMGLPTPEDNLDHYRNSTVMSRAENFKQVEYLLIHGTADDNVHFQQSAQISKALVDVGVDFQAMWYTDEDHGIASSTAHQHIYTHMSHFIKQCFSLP

As for `COc1cc2c(cc1OC)C1CC(OCC(C)C)=CC(=O)N1CC2` (stereo not drawn), the result with Rattus norvegicus [1] was Active.

For the compound `COc1cc2c(cc1OC)C1CC(=O)C(CC(C)C)CN1CC2` (stereo not drawn) [TETRABENAZINE], the Activity entry in the series with Rattus norvegicus [2] is recorded as “Toxic”.

Take `COc1ccc(C2CC(=O)CC(=O)N2)cc1OC` (stereo not drawn): in the series with Rattus norvegicus [1], the outcome was inactive.

In the case of `COC1=CC(=O)OC(c2ccc(OC)c(OC)c2)C1` (stereo not drawn), the result in the series with Rattus norvegicus [1] was inactive.

As to `COc1ccc(C2CC(OCC(C)C)=CC(=O)N2)cc1OC` (stereo not drawn), the result in the series on Rattus norvegicus [1] was Active. Besides, the outcome in series [3] was inactive. For the same compound, the Activity entry in the series on Rattus norvegicus [2] is “Non-toxic”.

`COC1=CC(=O)N2CCc3cc(OC)c(OC)cc3C2C1` (stereo not drawn): the outcome in the series with Rattus norvegicus [1] was Active.

Consider `COc1ccc(C2CC(O)C(CC(C)C)CN2)cc1OC` (stereo not drawn), for which the result with Rattus norvegicus [1] was Active.

On to `COc1ccc(C2CC(OCC(C)C)=CC(=O)O2)cc1OC` (stereo not drawn), for which, in the series with Rattus norvegicus [1], the outcome was inactive.

`COc1ccc(-c2cc(OCC(C)C)cc(=O)[nH]2)cc1OC`: in the series with Rattus norvegicus [1], the outcome was inactive.

On to `COc1cc2c(cc1OC)[C@@H]1C[C@H](O)[C@@H](CC(C)C)CN1CC2`, for which, in the series with Rattus norvegicus [1], the outcome was Active. Moreover, in the series on Rattus norvegicus [2], the Activity result is “Toxic”.
